This note sets out measurements from ChEMBL document CHEMBL3779800 (ACS Med Chem Lett, 2016).

Data set [1] has as its target T1, Amine oxidase [flavin-containing] A (Homo sapiens, UniProt P21397).
T1 sequence (P21397 whole entry): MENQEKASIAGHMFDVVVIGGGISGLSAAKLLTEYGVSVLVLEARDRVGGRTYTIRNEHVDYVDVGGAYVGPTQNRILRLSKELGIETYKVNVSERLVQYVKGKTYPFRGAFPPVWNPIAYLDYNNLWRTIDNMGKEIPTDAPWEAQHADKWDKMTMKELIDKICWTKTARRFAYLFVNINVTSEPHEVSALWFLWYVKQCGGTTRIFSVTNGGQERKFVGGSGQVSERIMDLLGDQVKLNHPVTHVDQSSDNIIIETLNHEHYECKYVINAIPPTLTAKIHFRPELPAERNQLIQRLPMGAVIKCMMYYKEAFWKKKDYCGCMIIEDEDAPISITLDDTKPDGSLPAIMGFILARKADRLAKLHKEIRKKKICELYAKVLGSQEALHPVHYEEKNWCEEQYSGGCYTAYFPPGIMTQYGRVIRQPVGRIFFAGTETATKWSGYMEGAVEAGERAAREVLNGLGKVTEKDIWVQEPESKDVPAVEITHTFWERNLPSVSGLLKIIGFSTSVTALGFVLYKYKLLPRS
The data set is described as follows: Competitive inhibition of recombinant human MAO-A using p-tyramine as substrate preincubated for 15 mins followed by substrate addition by Lineweaver-Burk plot analysis.

Data set [2] has as its target T1, Amine oxidase [flavin-containing] A. Nature of the data set: Reversible inhibition of recombinant human MAO-A using p-tyramine as substrate incubated for 1 hr by centrifugation ultra filtration method.
Data set [3] has the same target. The data set is described as follows: Inhibition of recombinant human MAO-A using p-tyramine as substrate assessed as H2O2 production preincubated for 15 mins followed by substrate addition measured for 15 mins by amplex red assay. In outline: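 H2O2 formed from p-tyramine, a substrate shared by hMAO-A and hMAO-B, was measured with an Amplex Red MAO kit. Compounds were checked for direct reaction with the Amplex Red reagent. They were also checked for resorufin quenching by combining the highest compound concentration with various resorufin concentrations. Protein was determined by Bradford with BSA standard. Values are mean ± SEM of three independent experiments.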

Data set [4] deals with T2, Amine oxidase [flavin-containing] B (Homo sapiens, UniProt P27338).
T2 sequence (P27338 whole entry): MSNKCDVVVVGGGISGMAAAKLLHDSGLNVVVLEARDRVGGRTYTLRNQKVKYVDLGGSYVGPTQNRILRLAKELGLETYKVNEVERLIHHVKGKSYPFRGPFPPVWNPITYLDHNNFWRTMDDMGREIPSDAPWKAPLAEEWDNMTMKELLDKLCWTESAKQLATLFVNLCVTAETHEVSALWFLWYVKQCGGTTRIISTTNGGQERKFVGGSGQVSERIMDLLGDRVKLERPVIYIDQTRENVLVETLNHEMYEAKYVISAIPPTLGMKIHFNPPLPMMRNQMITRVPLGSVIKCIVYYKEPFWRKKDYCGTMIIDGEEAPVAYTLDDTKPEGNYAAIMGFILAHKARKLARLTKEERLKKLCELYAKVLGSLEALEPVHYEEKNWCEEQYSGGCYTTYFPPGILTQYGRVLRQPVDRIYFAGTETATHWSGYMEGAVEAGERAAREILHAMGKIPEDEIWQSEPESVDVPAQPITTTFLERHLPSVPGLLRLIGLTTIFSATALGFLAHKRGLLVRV
Nature of the data set: Inhibition of recombinant human MAO-B using p-tyramine as substrate assessed as H2O2 production preincubated for 15 mins followed by substrate addition measured for 15 mins by amplex red assay.

The species named for a further data set is Homo sapiens. Nature of the data set: Selectivity index, ratio of Ki for recombinant human MAO-A to Ki for recombinant human MAO-B. In outline:
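SI is Ki(MAO-A)/Ki(MAO-B). Each Ki comes from the Amplex Red H2O2 assay with p-tyramine substrate and is the mean ± SEM of three independent experiments. Racemates were tested. A lower SI indicates MAO-A preference and a higher SI indicates MAO-B preference.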

Data set [5] addresses T1, Amine oxidase [flavin-containing] A. The data set is described as follows: Suicide inhibition of recombinant human MAO-A using p-tyramine as substrate preincubated for 15 mins followed by substrate addition by Lineweaver-Burk plot analysis.
The target is the same in data set [6]. Nature of the data set: Irreversible inhibition of recombinant human MAO-A using p-tyramine as substrate incubated for 1 hr by centrifugation ultra filtration method. In outline:
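Reversibility of hMAO-A inhibition assessed by a centrifugation-ultrafiltration method. Enzyme activity was read as H2O2 production from p-tyramine using Amplex Red fluorescence. Compounds were checked for direct reaction with Amplex Red and for resorufin quenching, tested at their maximum concentration against various resorufin concentrations. Racemic compounds were used.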

Molecules are shown by their SMILES.

On to `O=C(NCCN1CCOCC1)c1ccc(Cl)cc1` [MOCLOBEMIDE], for which the “inhibition (INH)” value in data set [1] and in data set [2] was “Active” in each case.

On to `COc1cc(C2=NNC(c3ccccc3)C2)ccc1O` (racemic), for which the Ki amounted to 5.02 µM in data set [3] and 0.35 µM in data set [4]. In the data set filed under Homo sapiens, the Ratio Ki worked out at 14.3. Besides, the “inhibition (INH)” value in data set [1] and in data set [2] was “Active” throughout.

`COc1cc(C2=NN(C(=N)N)C(c3ccccc3)C2)ccc1O` (racemic): the inhibition constant Ki was 9.55 µM in data set [3] and 201 µM in data set [4]. For the same compound, the Ratio Ki in the data set listed under Homo sapiens was 0.047. For the same compound, the “inhibition (INH)” value in data set [1] and in data set [2] was “Active” in each case.

Turning to `COc1cc(C2=NN(C(C)=O)C(c3ccccc3)C2)ccc1O` (racemic), the Ki in data set [3] is 3.87 µM. For the same compound, the “inhibition (INH)” value in data set [1] and in data set [2] was “Active” throughout.

With `COc1cc(C2=NN(c3ccccc3)C(c3ccccc3)C2)ccc1O` (racemic), the Ki in data set [3] is 2.16 µM. The “inhibition (INH)” value in data set [1] and in data set [2] was “Active” throughout.

As to `COc1cc(C2=NN(C(N)=S)C(c3ccccc3)C2)ccc1O` (racemic), the Ki in data set [3] was found to be 2.58 µM; in data set [4], 2.78 µM. The Ratio Ki in the data set filed under Homo sapiens was found to be 0.928. Also, the “inhibition (INH)” value in data set [1] and in data set [2] was “Active” throughout.

For `COc1cc(C2=NN(C(=S)Nc3ccccc3)C(c3ccccc3)C2)ccc1O` (racemic), the figures for the Ki in data set [3] and in data set [4] were 0.55 µM and 15.9 µM, respectively. For the same compound, the Ratio Ki in the data set listed under Homo sapiens was 0.035. The “inhibition (INH)” value in data set [1] and in data set [2] was “Active” throughout.

`COc1cc(C2=NN(S(=O)(=O)c3ccc(C)cc3)C(c3ccccc3)C2)ccc1O` (racemic): the inhibition constant (Ki) was 0.06 µM in data set [3] and 5900 µM in data set [4]. Moreover, the Ratio Ki in the data set listed under Homo sapiens came out at 1.02e-05. Also, the “inhibition (INH)” value in data set [1] and in data set [2] was “Active” each time.

In the case of `COc1cc(C2=NN(C(=O)c3ccccc3)C(c3ccccc3)C2)ccc1O` (racemic), the results for the Ki in data set [3] and in data set [4] were 4.25 µM and 41 µM, respectively. Moreover, the Ratio Ki in the data set filed under Homo sapiens stood at 0.104. Further, the “inhibition (INH)” value in data set [1] and in data set [2] was “Active” each time.

Turning to `CCOC(=O)N1N=C(c2ccc(O)c(OC)c2)CC1c1ccccc1` (racemic), the Ki is 0.44 µM in data set [3] and 201 µM in data set [4]. Moreover, the Ratio Ki in the data set listed under Homo sapiens is 0.002. Moreover, the “inhibition (INH)” value in data set [1] and in data set [2] was “Active” throughout.

With `COc1cc(/C=C/C(=O)CC(=O)/C=C/c2ccc(O)c(OC)c2)ccc1O` [CURCUMIN], the “inhibition (INH)” value in data set [1] and in data set [2] was “Active” in each case.

With `COc1cc(C2=NN(C(=O)Oc3ccccc3)C(c3ccccc3)C2)ccc1O` (racemic), the Ki in data set [3] is 0.29 µM; in data set [4], 4 µM. Further, the Ratio Ki in the data set listed under Homo sapiens was 0.073. The “inhibition (INH)” value in data set [1] and in data set [2] was “Active” in each case.

For `C#CCN(C)[C@H](C)Cc1ccccc1` [SELEGILINE], the “inhibition (INH)” value in data set [5] and in data set [6] was “Active” throughout.
